For series [1], the system named is Rattus norvegicus. The series can be described thus: Biodistribution in fetal brain of pregnant Sprague-Dawley rat at 5 mg/kg, po administered as single dose measured after 8 hrs. Type of series: ADME, organism-based. Details: dose 5 mg/kg, dosed compound name [14C]-apixaban, route oral. As to conditions: in vivo. Summed up: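 Pregnant SD rats received a single oral gavage of [14C]apixaban at 5 mg/kg (100 μCi/kg; 1.0 mg/mL, 20 μCi/mL in 0.5% Tween 80/Labrafil) after fasting, one dam per time point. Frozen carcasses were cut into 40 µm sagittal sections and read by phosphor-imaging QWBA against [14C]glucose standards. Fetal tissue radioactivity is reported as µg eq/g, with LLOQ 0.037 µg eq/g.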

Series [2] deals with Blood. The series can be described thus: Biodistribution in pregnant Sprague-Dawley rat blood at 5 mg/kg, po administered as single dose measured after 24 hrs. The series is classed as ADME, organism-based. The arrangement: dose 5 mg/kg, dosed compound name [14C]-apixaban, route oral. As to conditions: in vivo. In a few lines:
(§1)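 Fasted pregnant SD rats (n=6, 270-319 g) each received one oral gavage dose of [14C]apixaban, 5 mg/kg (100 μCi/kg), in 0.5% Tween 80/Labrafil. One rat was killed at each of 0.5, 1, 4, 8, 24 and 48 h. Carcasses were frozen in hexane/dry ice, cut into 40 µm sagittal sections, exposed to phosphor plates and quantified against [14C]glucose standards as µg eq/g. LLOQ was 0.037 µg eq/g.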

Series [3] concerns Harderian gland. The series can be described thus: Biodistribution in female Sprague-Dawley rat harderian gland at 5 mg/kg, po administered as single dose measured after 0.5 hrs. The arrangement: dose 5 mg/kg, dosed compound name [14C]-apixaban, route oral. Type of series: ADME, organism-based. As to conditions: in vivo. Summed up: (§2)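 [¹⁴C]Apixaban given by oral gavage at 5 mg/kg (100 μCi/kg) in 0.5% Tween 80 in Labrafil (1.0 mg/mL dosing solution) to rats fasted overnight through 4 h post-dose. One rat per time point; carcass frozen in hexane/dry ice. Quantitative whole-body autoradiography used 40 µm sagittal sections and a phosphor imaging plate calibrated with [¹⁴C]glucose standards (0.001–6.5 μCi/g). Read-out in µg eq apixaban/g; LLOQ 0.037 μg eq/g.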

The test system of series [4] is Spleen. The series can be described thus: Biodistribution in female Sprague-Dawley rat spleen at 5 mg/kg, po administered as single dose measured after 72 hrs. The series is classed as ADME, organism-based. Details: dose 5 mg/kg, dosed compound name [14C]-apixaban, route oral. As to conditions: in vivo. In a few lines: (§3)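 Quantitative whole-body autoradiography was run after a single 5 mg/kg (100 μCi/kg) oral gavage to fasted female or pregnant SD rats, one rat per time point. Carcasses were frozen in hexane/dry ice, and 40 µm sagittal sections were dried at −20°C for at least 48 h. Sections were exposed to a phosphor plate alongside [14C]glucose standards (0.001–6.5 µCi/g). Results are µg eq/g, with LLOQ 0.037 µg eq/g.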

The subject of series [5] is Thymus. The series can be described thus: Biodistribution in female Sprague-Dawley rat thymus at 5 mg/kg, po administered as single dose measured after 72 hrs. Type of series: ADME, organism-based. The arrangement: dose 5 mg/kg, dosed compound name [14C]-apixaban, route oral. As to conditions: in vivo. In a few lines:
as §3

The test system of series [6] is Rattus norvegicus. The series can be described thus: Biodistribution in male Sprague-Dawley rat bone marrow at 5 mg/kg, po administered as single dose measured after 0.5 hrs. Type of series: ADME, organism-based. Details: dose 5 mg/kg, dosed compound name [14C]-apixaban, route oral. As to conditions: in vivo. In a few lines:
(§4)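 Fasted male rats, 225-252 g, received [14C]apixaban by single oral gavage at 100 μCi/kg in 0.5% Tween 80/Labrafil. One rat was killed per time point and the carcass frozen. Tissue radioactivity was quantified by QWBA (40 µm sagittal sections, phosphor plate, [14C]glucose calibration) as µg eq apixaban/g, with LLOQ 0.037 μg eq/g.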

In series [7] the test system is Harderian gland. The series can be described thus: Biodistribution in male Sprague-Dawley rat harderian gland at 5 mg/kg, po administered as single dose measured after 24 hrs. The series is classed as ADME, organism-based. Details: dose 5 mg/kg, dosed compound name [14C]-apixaban, route oral. As to conditions: in vivo. In a few lines:
(§5)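 Fasted male SD rats (225-252 g) each received one oral gavage dose of [14C]apixaban, 5 mg/kg (100 μCi/kg), in 0.5% Tween 80/Labrafil vehicle. One rat was killed per time point, from 0.5 to 168 h. Frozen carcasses were cut into 40 µm sagittal whole-body sections and read by QWBA phosphor imaging against [14C]glucose calibrants. Results are in µg apixaban eq/g; BLQ <0.037 µg eq/g.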

Series [8] has as its system Rattus norvegicus. The series can be described thus: Biodistribution in female Sprague-Dawley rat kidney cortex at 5 mg/kg, po administered as single dose measured after 4 hrs. As to conditions: in vivo. Details: dose 5 mg/kg, dosed compound name [14C]-apixaban, route oral. The series is classed as ADME, organism-based. In a few lines: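 [14C]apixaban (20 μCi/mL in dosing solution) in 0.5% Tween 80 in Labrafil given by oral gavage to fasted female rats, 206-213 g, at 100 μCi/kg. One rat per time point was euthanized and snap-frozen. Sagittal 40 µm whole-body sections were read by QWBA phosphor imaging against [14C]glucose standards. Results are in µg eq apixaban/g, with LLOQ 0.037 μg eq/g.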

Series [9] deals with Brain. The series can be described thus: Biodistribution in male Sprague-Dawley rat brain at 5 mg/kg, po administered as single dose measured after 8 hrs. The series is classed as ADME, organism-based. Details: dose 5 mg/kg, dosed compound name [14C]-apixaban, route oral. As to conditions: in vivo.
Series [10] has as its system Adrenal gland. The series can be described thus: Biodistribution in pregnant Sprague-Dawley rat adrenal gland at 5 mg/kg, po administered as single dose measured after 1 hr. The series is classed as ADME, organism-based. As to conditions: in vivo. Details: dose 5 mg/kg, dosed compound name [14C]-apixaban, route oral.
Series [11] has as its system Rattus norvegicus. The series can be described thus: Biodistribution in male Sprague-Dawley rat bone marrow at 5 mg/kg, po administered as single dose measured after 8 hrs. The series is classed as ADME, organism-based. Details: dose 5 mg/kg, dosed compound name [14C]-apixaban, route oral. As to conditions: in vivo. In a few lines: as §4
The test system of series [12] is Heart. The series can be described thus: Biodistribution in pregnant Sprague-Dawley rat heart at 5 mg/kg, po administered as single dose measured after 48 hrs. Type of series: ADME, organism-based. Details: dose 5 mg/kg, dosed compound name [14C]-apixaban, route oral. As to conditions: in vivo. In a few lines: as §1
For series [13], the system named is Spleen. The series can be described thus: Biodistribution in female Sprague-Dawley rat spleen at 5 mg/kg, po administered as single dose measured after 4 hrs. The series is classed as ADME, organism-based. The arrangement: dose 5 mg/kg, dosed compound name [14C]-apixaban, route oral. As to conditions: in vivo. In a few lines:
as §2

The test system of series [14] is Rattus norvegicus. The series can be described thus: Biodistribution in pregnant Sprague-Dawley rat kidney cortex at 5 mg/kg, po administered as single dose measured after 1 hr. The arrangement: dose 5 mg/kg, dosed compound name [14C]-apixaban, route oral. Type of series: ADME, organism-based. As to conditions: in vivo.
Series [15] relates to Liver. The series can be described thus: Biodistribution in male Sprague-Dawley rat liver at 5 mg/kg, po administered as single dose measured after 72 hrs. The series is classed as ADME, organism-based. Details: dose 5 mg/kg, dosed compound name [14C]-apixaban, route oral. As to conditions: in vivo. Summed up: as §5
The test system of series [16] is Pancreas. The series can be described thus: Biodistribution in female Sprague-Dawley rat pancreas at 5 mg/kg, po administered as single dose measured after 8 hrs. Type of series: ADME, organism-based. As to conditions: in vivo. Details: dose 5 mg/kg, dosed compound name [14C]-apixaban, route oral. Summed up:
as §2

Series [17] concerns Rattus norvegicus. The series can be described thus: Biodistribution in male Sprague-Dawley rat pituitary gland at 5 mg/kg, po administered as single dose measured after 0.5 hrs. As to conditions: in vivo. Details: dose 5 mg/kg, dosed compound name [14C]-apixaban, route oral. Type of series: ADME, organism-based.
Series [18] deals with Blood. The series can be described thus: AUC (0 to infinity) in female Sprague-Dawley rat blood at 5 mg/kg, po administered as single dose. As to conditions: in vivo. Details: time infinity, dose 5 mg/kg, dosed compound name [14C]-apixaban, route oral. Type of series: ADME, organism-based.
The test system of series [19] is Rattus norvegicus. The series can be described thus: Biodistribution in pregnant Sprague-Dawley rat kidney cortex at 5 mg/kg, po administered as single dose measured after 24 hrs. The series is classed as ADME, organism-based. Details: dose 5 mg/kg, dosed compound name [14C]-apixaban, route oral. As to conditions: in vivo.
Series [20] in a line: Drug excretion in Sprague-Dawley rat urine assessed as apixaban level at 30 mg/kg, po by HPLC method. As to conditions: read-out: Compound recovery.
Series [21] has as its system Blood. The series can be described thus: AUC (0 to t) in female Sprague-Dawley rat blood at 5 mg/kg, po administered as single dose. As to conditions: in vivo. Type of series: ADME, organism-based. The arrangement: dose 5 mg/kg, dosed compound name [14C]-apixaban, route oral.
Series [22] has as its system Thymus. The series can be described thus: Biodistribution in pregnant Sprague-Dawley rat thymus at 5 mg/kg, po administered as single dose measured after 4 hrs. The series is classed as ADME, organism-based. The arrangement: dose 5 mg/kg, dosed compound name [14C]-apixaban, route oral. As to conditions: in vivo.
Series [23] deals with Rattus norvegicus. The series can be described thus: Biodistribution in pregnant Sprague-Dawley rat amnion at 5 mg/kg, po administered as single dose measured after 48 hrs. Type of series: ADME, organism-based. As to conditions: in vivo. The arrangement: dose 5 mg/kg, dosed compound name [14C]-apixaban, route oral. In a few lines:
as §1

The subject of series [24] is Rattus norvegicus. The series can be described thus: Biodistribution in fetal blood of pregnant Sprague-Dawley rat at 5 mg/kg, po administered as single dose measured after 4 hrs. Type of series: ADME, organism-based. The arrangement: dose 5 mg/kg, dosed compound name [14C]-apixaban, route oral. As to conditions: in vivo. Summed up: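 Pregnant rats, 270-319 g and fasted overnight, received [14C]apixaban by oral gavage at 100 μCi/kg in 0.5% Tween 80/Labrafil. One dam per time point was euthanized and frozen in hexane/dry ice. Fetal tissue radioactivity was measured by QWBA on 40 µm sagittal sections calibrated with [14C]glucose standards. Values are in µg eq/g, with LLOQ 0.037 μg eq/g.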

A value given as a limit tells only on which side of the number the result lay.

For `COc1ccc(-n2nc(C(N)=O)c3c2C(=O)N(c2ccc(N4CCCC[14C]4=O)cc2)CC3)cc1`, the Radiolabel recovery is < 0.037 ugequiv/g in [1]; “Not detected assumed BLQ” in series [2]; 0.4 ugequiv/g in series [3]; “Not detected assumed BLQ” in series [4]; “Not detected assumed BLQ” in [5]; 0.26 ugequiv/g in series [6]. Besides, the Radiolabel recovery result is “Not detected assumed BLQ” in series [7]; 1.21 ugequiv/g in series [8]; < 0.037 ugequiv/g in [9]; 1.9 ugequiv/g in [10]; 0.07 ugequiv/g in series [11]; “Not detected assumed BLQ” in series [12]. Moreover, the Radiolabel recovery is given as 0.45 ugequiv/g in series [13]; 2.03 ugequiv/g in [14]; “Not detected assumed BLQ” in series [15]; 0.19 ugequiv/g in series [16]; 0.26 ugequiv/g in series [17]; 0.05 ugequiv/g in series [19]. Further, the Radiolabel recovery was 0.54 ugequiv/g in series [22], “Not sampled as not visualised in autoradiograph” in series [23] and 0.51 ugequiv/g in series [24]. Besides, the AUC in series [18] stood at 3780 ngequiv.hr/g. In addition, the dose excreted in series [20] is 93%. In [21], the AUCt amounted to 3110 ngequiv.hr/g.

The record behind these values is ChEMBL document CHEMBL3525963, “Tissue distribution and elimination of [14C]apixaban in rats” (Drug Metab Dispos, 2011).
